Laboratory results: ChEMBL document CHEMBL1135440, “(+)-Dinapsoline: an efficient synthesis and pharmacological profile of a novel dopamine agonist” (J Med Chem, 2002)

How the values were obtained:
[1] = system: Rattus norvegicus; experiment: In vivo number of rotations at a dose of 0.2 mg/kg administered subcutaneously to Sprague-Dawley rats; assay type: functional; settings: route subcutaneous
Outline: (§1)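 Sprague-Dawley rats with unilateral 6-OHDA lesions of medial forebrain bundle, prescreened for rotation to amphetamine (5 mg/kg: 800 rotations/3 h) and apomorphine (0.2 mg/kg: 100 rotations/1 h). Subcutaneous dosing; rotations counted over 10 h, mean ± sem, n 5–10 per group. Each rat received four treatments, weekly, counterbalanced order.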

[2] = system: SK-N-MC; experiment: In vitro adenylate cyclase response in neuroblastoma cell line; assay type: functional, cell-based; settings: Homo sapiens
Outline: (§2)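 SK-N-MC human neuroblastoma cells with endogenous D1 receptor, seeded at 10⁵ cells/mL 1 day before assay (37 °C, 5% CO₂). Cells exposed to varying compound concentrations in assay buffer with 1 mM IBMX, 10 min at 37 °C; stopped with 0.1 N HCl; cAMP measured by radioimmunoassay; dose-response curves fitted by nonlinear regression.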

[3] = system: Rattus norvegicus; experiment: In vivo number of rotations at a dose of 2 mg/kg administered subcutaneously to Sprague-Dawley rats; assay type: functional; settings: route subcutaneous; outline: as §1
[4] = In vitro intrinsic activity which is the ratio of the cyclase response of compound relative to that of dopamine; assay type: functional
Outline: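 cAMP accumulation in SK-N-MC cells (endogenous D1), varying compound concentrations with 1 mM IBMX, 10 min at 37 °C, cAMP by radioimmunoassay, nonlinear curve fitting. Intrinsic activity taken as ratio of compound maximal cyclase response to that of dopamine.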

[5] = system: SK-N-MC; experiment: In vitro adenylate cyclase response in neuroblastoma cell line SK-N-MC; assay type: functional, cell-based; settings: Homo sapiens; outline: as §2

SMILES	Rotations/10 h [1]	EC50 [2]	Rotations/10 h [3]	Intrinsic activity [4]	EC50 [5]
Oc1ccc2c(c1O)Cc1cccc3c1[C@@H]2CNC3	8	> 10000 nM	7	–	–
Oc1ccc2c(c1O)Cc1cccc3c1[C@H]2CNC3	4100	220 nM	7000	1	–
Oc1ccc2c(c1O)Cc1cccc3c1C2CNC3 (racemic)	1900	–	4800	1.2	190 nM
CCCc1cc2c(s1)CN[C@@H]1CCc3cc(O)c(O)cc3[C@@H]21 [A-86929]	1100	–	4200	–	–
